{"source": "PubChem BioAssay AID504825", "about": "(Southern Research Specialized Biocontainment Screening …, 2011)"}
{"tested_on": "HEp-2 viability, luminescence (CellTiter-Glo)", "assay": "viability of uninfected HEp-2 host cells – cell-based, synthesized compounds, set 10, cytotoxicity control for RSV antiviral project, dose response (AID 504825)", "method_in_brief": "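Controls: cell-only wells, 100% reference; test system: uninfected HEp-2 human cells, compound cytotoxicity; amount: 10,595 HEp-2 cells per well; incubation: 6-day compound exposure at 37 °C, 5% CO2; detection: CellTiter-Glo luminescence; buffer or medium: DMEM/F12; dosing: 8 points, 1:2 steps, 0.5% DMSO; measure: % viability and CC50, 4-parameter fit; replication: triplicate wells per concentration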", "units": {"CC50": "µM"}}
{"compound": "Cc1ccc(NC(=O)[C@@H]2CCCN2S(=O)(=O)c2cccc3cccnc23)c(C)c1", "CC50": 29}
{"compound": "Cc1cc(NC(=O)[C@@H]2CCCN2S(=O)(=O)c2cccc3cccnc23)n(C(C)(C)C)n1", "CC50": 55.1}
{"compound": "COc1ccc(C)c(NC(=O)[C@@H]2CCCN2S(=O)(=O)c2cccc3cccnc23)c1", "CC50": 47.7}
